In ChEMBL document CHEMBL4819107, “Substituted N-(4-amino-2-chlorophenyl)-5-chloro-2-hydroxybenzamide analogues potently inhibit respiratory syncytial virus (RSV) replication and RSV infection-associated inflammatory responses” (Bioorg Med Chem, 2021):
Active and inactive are the calls of the source. The calls are words filed in the database; no cut-off is given here.

Assays:
[1] = test system: Respiratory syncytial virus; test: Antiviral activity against RSV infected in human A549 cells assessed as reduction in viral titer at 10 uM incubated for 15 hrs by immunostaining analysis; assay type: functional
In short: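 RSV long strain (propagated in HEp-2, sucrose-gradient purified) infected A549 cells at MOI 1 for 2 h. Inoculum removed, then compound at 10 μM for 15 h. Progeny virus titred by immunostaining in HEp-2 cells with biotin-conjugated goat anti-RSV antibody. Log reduction = log10 mean titer of vehicle-treated cells minus log10 mean titer with compound.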

A549 [2] = test: Cytotoxicity against human A549 cells assessed as cell death at 10 uM incubated for 15 hrs by LDH assay; assay type: cell-based; settings: a549, 15 h
In short: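 A549 cells seeded at 1.5 × 10^4 cells/well. After 24 h, medium replaced with medium containing 10 μM compound and 2% FBS. At 15 h, cell damage read by luminescent LDH release assay. DMSO vehicle control; three biological replicates.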

[3] = molecular target: T1, Nuclear factor NF-kappa-B complex (Homo sapiens) (UniProt Q00653+P19838+Q04206); test: Inhibition of NF-kappaB in human A549 cells assessed as reduction in p65 Ser536 phosphorylation at 10 uM measured after 4 hrs by Western blot analysis; assay type: cell-based
In short: (§1)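 A549 cells infected or mock-infected with RSV (MOI 5), then treated with 10 μM compound for 4 h. Nuclear extracts (or total lysates) prepared, resolved by SDS-PAGE, transferred to PVDF, and probed by western blot. β-actin as loading control.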

SAEC [4] = test: Antiinflammatory activity against in human SAEC cells assessed as reduction in RSV-induced TNF-alpha production at 10 uM incubated for 4 hrs by immunoassay; assay type: functional, cell-based
In short: (§2)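 Primary small airway epithelial cells infected with RSV long strain at MOI 5. Virus removed at 2 h, then 10 μM compound added. Supernatant collected 4 h post-treatment. Cytokines/chemokines quantified with a multiplex human profiling bead kit (Bio-Plex).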

[5] = molecular target: Interferon regulatory factor 3 (Homo sapiens) (UniProt Q14653); test: Inhibition of IRF3 in RSV-infected human A549 cells assessed as reduction in IRF3 nuclear translocation at 10 uM measured upto 15 hrs by Western blot analysis; settings: time hrs <=15
[6] = molecular target: T1, Nuclear factor NF-kappa-B complex (Homo sapiens); test: Inhibition of NF-kappaB in human A549 cells assessed as reduction in p65 nuclear translocation at 10 uM measured after 4 hrs by Western blot analysis; assay type: cell-based; in short: as §1
[7] = molecular target: T1, Nuclear factor NF-kappa-B complex (Homo sapiens); test: Inhibition of NF-kappaB in human A549 cells assessed as reduction in p65 nuclear translocation at 10 uM measured after 15 hrs by Western blot analysis; assay type: cell-based
In short: (§3)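 A549 cells infected or mock-infected with RSV (MOI 1), then treated with 10 μM compound for 15 h. Nuclear extracts prepared and analysed by western blot after SDS-PAGE and PVDF transfer. β-actin as loading control.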

A549 [8] = test: Cytotoxicity against human A549 cells assessed as reduction in cell viability incubated for 15 hrs by trypan blue assay; settings: a549, 15 h
A549 [9] = test: Antiinflammatory activity against in human A549 cells transfected with PRDIII-I-Luc and IRF-3-Luc assessed as reduction in RSV-induced IRF3 activation at 10 uM incubated for 15 hrs by luciferase reporter gene assay; assay type: functional, cell-based
In short: (§4)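 A549 cells transfected in triplicate with luciferase plasmids, either NF-κB-Luc or IRF-3-site reporters. At 20 h post-transfection, infected with RSV (MOI 1). Virus removed at 2 h, then 10 μM compound added for 15 h. Cells then harvested and lysed for luciferase activity.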

[10] = test system: Respiratory syncytial virus; test: Antiviral activity against RSV infected in human A549 cells assessed as reduction in viral phosphoprotein at 10 uM incubated for 15 hrs by Western blot analysis; assay type: functional, organism-based
In short: (§5)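 A549 cells infected with RSV (MOI 1) and treated with 10 μM compound for 15 h. Viral proteins detected by western blot of lysates using anti-RSV or anti-F antibodies, with β-actin as loading control. Membranes blocked in 5% milk in TBS-Tween 20.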

[11] = molecular target: T1, Nuclear factor NF-kappa-B complex (Homo sapiens); test: Inhibition of TNF-alpha-induced NF-kappaB (unknown origin) transfected in human HEK293 cells co-transfected with NF-kappaB-Luc gene incubated for 4 hrs by luciferase reporter gene; assay type: cell-based
In short: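 HEK-293 cells transiently transfected with NF-κB luciferase reporter. At 15 h post-transfection, stimulated with 10 ng/ml TNF-α in the presence of compound. Luciferase activity then measured.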

[12] = molecular target: T1, Nuclear factor NF-kappa-B complex (Homo sapiens); test: Inhibition of NF-kappaB in human A549 cells assessed as reduction in p65 Ser536 phosphorylation at 10 uM measured after 15 hrs by Western blot analysis; assay type: cell-based; in short: as §3
[13] = molecular target: T1, Nuclear factor NF-kappa-B complex (Homo sapiens); test: Inhibition of NF-kappaB in human A549 cells assessed as reduction in p65 Ser276 phosphorylation at 10 uM measured after 15 hrs by Western blot analysis; assay type: cell-based; in short: as §3
A549 [14] = test: Antiinflammatory activity against in human A549 cells assessed as reduction in RSV-induced IRF3 mRNA expression at 10 uM incubated for 4 hrs by qRT-PCR analysis; assay type: functional, cell-based
A549 [15] = test: Antiinflammatory activity against in human A549 cells assessed as reduction in RSV-induced NF-kappaB mRNA expression at 10 uM incubated for 4 hrs by qRT-PCR analysis; assay type: functional, cell-based
[16] = test system: Respiratory syncytial virus; test: Antiviral activity against RSV infected in human A549 cells assessed as reduction in viral RNA at 10 uM measured upto 24 hrs by qRT-PCR analysis; assay type: functional, organism-based; settings: time hrs <=24
In short: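 A549 cells infected with RSV (MOI 1), then given 10 μM compound. RSV genome copies in cells quantified by RT-qPCR at 6, 15 and 24 h post-treatment. A fusion inhibitor served as a reference control.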

A549 [17] = test: Antiinflammatory activity against in human A549 cells transfected with NF-kappaB-Luc assessed as reduction in RSV-induced NF-kappaB activation at 10 uM incubated for 15 hrs by luciferase reporter gene assay; assay type: functional, cell-based; in short: as §4
[18] = test system: Respiratory syncytial virus; test: Antiviral activity against RSV infected in human A549 cells assessed as reduction in viral titer at 2.5 uM incubated for 15 hrs by immunostaining analysis; assay type: functional
In short: (§6)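 Dose-response: A549 cells infected with RSV long strain at MOI 1, then treated with a range of compound concentrations for 15 h. Total virus harvested and titred by immunostaining in HEp-2 cells with biotin-conjugated goat anti-RSV antibody. Reduction expressed as log decrease in titer relative to vehicle (DMSO) control.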

[19] = test system: Respiratory syncytial virus; test: Antiviral activity against RSV infected in human A549 cells assessed as reduction in viral matrix protein at 10 uM incubated for 15 hrs by Western blot analysis; assay type: functional, organism-based; in short: as §5
SAEC [20] = test: Antiinflammatory activity against in human SAEC cells assessed as reduction in RSV-induced MIP-1beta production at 10 uM incubated for 4 hrs by immunoassay; assay type: functional, cell-based; in short: as §2
[21] = test system: Respiratory syncytial virus; test: Antiviral activity against RSV infected in human A549 cells assessed as reduction in viral N protein at 10 uM incubated for 15 hrs by Western blot analysis; assay type: functional, organism-based; in short: as §5
SAEC [22] = test: Antiinflammatory activity against in human SAEC cells assessed as reduction in RSV-induced IL-6 production at 10 uM incubated for 4 hrs by immunoassay; assay type: functional, cell-based; in short: as §2
[23] = molecular target: Interferon regulatory factor 3 (Homo sapiens) (UniProt Q14653); test: Inhibition of IRF3 in RSV-infected human A549 cells assessed as reduction in IRF3 Ser396 phosphorylation at 10 uM measured upto 15 hrs by Western blot analysis; settings: time hrs <=15
[24] = molecular target: T1, Nuclear factor NF-kappa-B complex (Homo sapiens); test: Inhibition of NF-kappaB in human A549 cells assessed as reduction in p65 Ser276 phosphorylation at 10 uM measured after 4 hrs by Western blot analysis; assay type: cell-based; in short: as §1
[25] = molecular target: T2, Interferon regulatory factor 3 (Homo sapiens) (UniProt Q14653); test: Inhibition of poly I:C-induced IRF3 (unknown origin) transfected in human HEK293 cells co-transfected with IRF3-Luc gene incubated for 4 hrs by luciferase reporter gene; assay type: cell-based
T2 sequence (whole entry): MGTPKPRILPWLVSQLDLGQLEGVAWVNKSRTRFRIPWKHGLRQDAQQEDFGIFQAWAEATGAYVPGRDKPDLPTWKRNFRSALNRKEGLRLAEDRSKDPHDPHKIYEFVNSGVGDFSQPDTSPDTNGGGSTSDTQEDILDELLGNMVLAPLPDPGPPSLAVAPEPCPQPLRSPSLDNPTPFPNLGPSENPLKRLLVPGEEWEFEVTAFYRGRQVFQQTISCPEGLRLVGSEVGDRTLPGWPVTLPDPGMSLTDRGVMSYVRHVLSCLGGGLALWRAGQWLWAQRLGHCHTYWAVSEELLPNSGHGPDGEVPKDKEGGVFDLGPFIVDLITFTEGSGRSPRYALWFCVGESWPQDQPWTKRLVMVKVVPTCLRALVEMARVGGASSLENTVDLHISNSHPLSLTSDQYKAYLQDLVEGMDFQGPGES
In short: (§7)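 HEK-293 cells transiently transfected with IRF-3 or NF-κB luciferase reporter. At 15 h post-transfection, cells transfected with Poly I:C in the presence of compound. Luciferase activity then measured.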

[26] = test system: Respiratory syncytial virus; test: Antiviral activity against RSV infected in human A549 cells assessed as reduction in viral titer at 7.5 uM incubated for 15 hrs by immunostaining analysis; assay type: functional; in short: as §6
[27] = molecular target: T1, Nuclear factor NF-kappa-B complex (Homo sapiens); test: Inhibition of poly I:C-induced NF-kappaB (unknown origin) transfected in human HEK293 cells co-transfected with NF-kappaB-Luc gene incubated for 4 hrs by luciferase reporter gene; assay type: cell-based; in short: as §7

T1 sequence (P19838 whole entry, looked up): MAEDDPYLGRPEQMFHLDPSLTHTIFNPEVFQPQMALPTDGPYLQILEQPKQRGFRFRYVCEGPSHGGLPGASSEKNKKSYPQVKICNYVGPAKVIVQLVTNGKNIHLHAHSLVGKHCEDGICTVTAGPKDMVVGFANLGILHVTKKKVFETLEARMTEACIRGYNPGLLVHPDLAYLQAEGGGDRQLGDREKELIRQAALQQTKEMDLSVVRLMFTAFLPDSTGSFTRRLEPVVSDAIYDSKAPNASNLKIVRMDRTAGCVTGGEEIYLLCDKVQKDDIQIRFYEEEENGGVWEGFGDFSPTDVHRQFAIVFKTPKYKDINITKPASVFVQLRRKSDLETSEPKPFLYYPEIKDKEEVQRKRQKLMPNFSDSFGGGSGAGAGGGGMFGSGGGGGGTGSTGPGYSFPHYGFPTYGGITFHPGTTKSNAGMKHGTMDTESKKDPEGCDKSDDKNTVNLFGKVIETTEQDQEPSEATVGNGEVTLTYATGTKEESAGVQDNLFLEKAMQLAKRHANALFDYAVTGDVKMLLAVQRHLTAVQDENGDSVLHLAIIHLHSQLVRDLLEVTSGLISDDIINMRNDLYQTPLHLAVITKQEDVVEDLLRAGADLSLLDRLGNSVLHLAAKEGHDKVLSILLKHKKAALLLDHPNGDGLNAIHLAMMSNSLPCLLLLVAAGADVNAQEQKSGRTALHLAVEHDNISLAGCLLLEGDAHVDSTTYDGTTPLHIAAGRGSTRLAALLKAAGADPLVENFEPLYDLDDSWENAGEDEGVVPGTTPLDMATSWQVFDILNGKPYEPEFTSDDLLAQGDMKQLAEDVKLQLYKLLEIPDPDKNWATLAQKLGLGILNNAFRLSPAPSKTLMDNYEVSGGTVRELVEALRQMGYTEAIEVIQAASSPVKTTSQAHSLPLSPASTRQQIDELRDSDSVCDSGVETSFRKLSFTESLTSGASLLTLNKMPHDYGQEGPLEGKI
T1 sequence (Q00653 whole entry, looked up): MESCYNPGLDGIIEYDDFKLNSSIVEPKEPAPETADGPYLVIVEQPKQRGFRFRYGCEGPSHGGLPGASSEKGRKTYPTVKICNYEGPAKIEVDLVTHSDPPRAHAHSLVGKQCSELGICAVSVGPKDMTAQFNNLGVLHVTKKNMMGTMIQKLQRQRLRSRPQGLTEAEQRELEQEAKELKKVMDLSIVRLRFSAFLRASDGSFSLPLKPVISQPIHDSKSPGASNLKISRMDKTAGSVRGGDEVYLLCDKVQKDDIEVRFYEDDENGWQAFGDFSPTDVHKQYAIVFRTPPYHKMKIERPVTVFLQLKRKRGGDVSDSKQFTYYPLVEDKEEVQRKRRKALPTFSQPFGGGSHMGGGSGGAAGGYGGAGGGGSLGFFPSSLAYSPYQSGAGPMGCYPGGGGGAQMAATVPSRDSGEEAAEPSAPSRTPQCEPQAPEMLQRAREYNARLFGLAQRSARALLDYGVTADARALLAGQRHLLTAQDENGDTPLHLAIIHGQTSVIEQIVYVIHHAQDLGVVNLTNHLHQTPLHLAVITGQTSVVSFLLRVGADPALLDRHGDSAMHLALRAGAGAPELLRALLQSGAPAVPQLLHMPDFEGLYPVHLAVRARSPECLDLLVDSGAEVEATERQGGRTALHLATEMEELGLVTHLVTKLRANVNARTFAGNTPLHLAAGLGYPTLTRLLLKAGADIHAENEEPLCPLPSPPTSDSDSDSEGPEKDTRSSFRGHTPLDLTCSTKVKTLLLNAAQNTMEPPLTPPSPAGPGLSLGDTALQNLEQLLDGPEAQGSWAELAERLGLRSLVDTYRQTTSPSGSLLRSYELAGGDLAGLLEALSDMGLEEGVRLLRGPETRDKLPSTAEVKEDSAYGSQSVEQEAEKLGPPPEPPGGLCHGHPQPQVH
T1 sequence (Q04206 whole entry, looked up): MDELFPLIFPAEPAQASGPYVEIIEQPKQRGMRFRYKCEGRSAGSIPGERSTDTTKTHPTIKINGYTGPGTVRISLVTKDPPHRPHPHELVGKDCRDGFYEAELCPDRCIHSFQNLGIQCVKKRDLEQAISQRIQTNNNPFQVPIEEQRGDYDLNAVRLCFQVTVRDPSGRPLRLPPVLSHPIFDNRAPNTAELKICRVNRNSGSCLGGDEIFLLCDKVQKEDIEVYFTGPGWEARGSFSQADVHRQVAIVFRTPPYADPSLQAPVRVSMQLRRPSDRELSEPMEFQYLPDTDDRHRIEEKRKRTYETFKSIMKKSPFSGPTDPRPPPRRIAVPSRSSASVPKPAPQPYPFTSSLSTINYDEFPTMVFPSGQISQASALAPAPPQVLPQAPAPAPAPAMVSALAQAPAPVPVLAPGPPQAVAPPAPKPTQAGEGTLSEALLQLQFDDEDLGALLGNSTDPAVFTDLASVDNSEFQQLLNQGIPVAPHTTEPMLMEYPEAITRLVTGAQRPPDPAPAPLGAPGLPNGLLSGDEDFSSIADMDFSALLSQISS

With O=C(Nc1ccc([N+](=O)[O-])cc1Cl)c1cc(Cl)ccc1O [NICLOSAMIDE] the “log(activity)” value [1] was 1.47 and the Activity (A549 [2]) was 24%.
With CC1(Nc2ccc(NC(=O)c3cc(Cl)ccc3O)c(Cl)c2)CCCCC1 the inhibition [3] was “Active”, the inhibition (SAEC [4]) was “Active” and the inhibition [5] was “Active”. The inhibition [6] was “Active”, the inhibition [7] was “Active” and the CC50 (A549 [8]) was 86.5 µM. The inhibition (A549 [9]) was “Active”, the inhibition [10] was “Active” and the inhibition [11] was “inactive”. The inhibition [12] was “Active”, the inhibition [13] was “inactive” and the inhibition (A549 [14]) was “Active”. For the same compound, the inhibition (A549 [15]) was “Active”, the inhibition [16] was “Active” and the inhibition (A549 [17]) was “inactive”. The “log(activity)” value [18] was 1.57, the inhibition [19] was “Active” and the inhibition (SAEC [20]) was “Active”. The inhibition [21] was “Active”, the inhibition (SAEC [22]) was “Active” and the inhibition [23] was “Active”. The “log(activity)” value [1] was 1.82, the inhibition [24] was “inactive” and the inhibition [25] was “Active”.
For O=C(Nc1ccc(NCc2ccco2)cc1Cl)c1cc(Cl)ccc1O, the inhibition [3] was “Active”, the inhibition [5] was “Active” and the inhibition [6] was “Active”. The inhibition [7] was “Active”, the CC50 (A549 [8]) was 76.3 µM and the inhibition (A549 [9]) was “Active”. For the same compound, the inhibition [10] was “Active”, the inhibition [12] was “Active” and the inhibition [13] was “Active”. For the same compound, the inhibition (A549 [14]) was “Active”, the inhibition (A549 [15]) was “Active” and the inhibition [16] was “Active”. The inhibition (A549 [17]) was “Active”, the inhibition [19] was “Active” and the “log(activity)” value [26] was 1.22. The inhibition [27] was “Active”, the inhibition [21] was “Active” and the inhibition [23] was “Active”. The “log(activity)” value [1] was 2.13, the inhibition [24] was “inactive” and the inhibition [25] was “Active”.
